The record followed here is article PMC12394810 (RSC Advances, 2025).

Entries after “also recorded” stand apart in the source; their conditions may differ.

Data set [1] deals with HepG2 (Human hematoma cell line). The data set is described as follows: MTT cytotoxicity assay, HEPG2. It is filed as cell-based. The settings on record: HepG2, 48 h, read-out: IC50 HEPG2. The gist of the method:
(§1)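 ATCC cells grown in DMEM with 10% FBS, 2 mM L-glutamine and 100 μg/mL penicillin–streptomycin at 37 °C, 5% CO2. Medium refreshed, 10 μL of 12 mM MTT stock added, then 4 h in the dark at 37 °C. Formazan dissolved in DMSO and read at 570 nm against media-only blanks. Three independent experiments; IC50 by linear regression.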
A general note: Tetrazolium assays rely on reduction of a dye to a coloured formazan, in cell work by metabolically active cells.

The subject of data set [2] is DU145 (human prostate cell line). The data set is described as follows: MTT cytotoxicity assay, DU145. The data set is classed as cell-based. The settings on record: DU-145, 48 h, read-out: IC50 DU145. Put shortly:
as §1

The test system of data set [3] is SKBR-3 (human breast cancer cell line). The data set is described as follows: MTT cytotoxicity assay, SKBR-3. The data set is classed as cell-based. The settings on record: SK-BR-3, 48 h, read-out: IC50 SKBR-3. Put shortly:
as §1

For data set [4], the system named is HEK-293 (human embryonic kidney cell line). The data set is described as follows: MTT cytotoxicity assay, HEK-293. It is filed as cell-based. The settings on record: HEK293, 48 h, read-out: IC50 HEK-293.
For data set [5], the system named is erythrocytes (heparinized human blood). The data set is described as follows: Erythrocyte osmotic fragility. It is filed as cell-based. The settings on record: 1 μL of 10 mg mL^−1 stock, 37 °C, 30 min.
A further data set relates to Swiss albino mice. The data set is described as follows: In vivo acute oral toxicity of compound 5n. The settings on record: for ALKP / Albumin / Bilirubin / Body weight / Cholesterol / Creatinine / Haemoglobin / RBC / SGOT / SGPT / Serum protein / Triglycerides / WBC: n = 6. Put shortly:
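30 Swiss albino mice (15 male, 15 female; 22–25 g), 7-day acclimatization, 22 ± 5 °C, 12 h light/dark, standard feed and water ad libitum. Five groups of 3 male + 3 female. Single oral dose of test compound at 5, 50, 300 or 1000 mg kg−1, suspended in gum acacia and 0.7% CMC; controls received vehicle. Clinical observation, body weight, haematology, serum biochemistry, organ weights; mean ± SE, n = 6, compared with control.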

Setting [6] is: single acute oral dose 5, 50, 300, 1000 mg kg^−1.
Where [7] appears, read: single oral dose 5 mg kg^−1, mean ± SE.
The mark [8] stands for this setting: single oral dose 50 mg kg^−1, mean ± SE.
The mark [9] stands for this setting: single oral dose 300 mg kg^−1, mean ± SE.
The mark [10] stands for this setting: single oral dose 1000 mg kg^−1, mean ± SE.

With `N#Cc1ccccc1COc1ccccc1C(=O)/C=C/C=C/c1ccccc1` [Compound 5i, 2-((2-((2E,4E)-5-Phenylpenta-2,4-dienoyl)phenoxy)methyl) benzonitrile], the IC50 (as a rule, the point on the concentration scale where inhibition reaches its midpoint) stood at 42 ± 2.1 µM in data set [1], 68.4 ± 2.8 µM in data set [2], 75.3 ± 2.1 µM in data set [3] and 48.2 ± 5 µM in data set [4].
On the same counts, the results for `CCCCCOc1ccccc1C(=O)/C=C/C=C/c1ccccc1` [Compound 5m, (2E,4E)-1-(2-(Pentyloxy)phenyl)-5-phenylpenta-2,4-dien-1-one] are 33.2 ± 0.7 µM, 126.8 ± 0.2 µM, 125 ± 6 µM and 104 ± 7.3 µM.
The matching figures for `O=C(/C=C/C=C/c1ccccc1)c1ccccc1OCc1ccc(Br)cc1` [Compound 5g, (2E,4E)-1-(2-((4-Bromobenzyl)oxy)phenyl)-5-phenylpenta-2,4-dien-1-one]: 25.8 ± 1.6 µM, 16.9 ± 2.3 µM, 15.7 ± 2.8 µM and 27.6 ± 4.2 µM.
For `O=C(/C=C/C=C/c1ccccc1)c1ccccc1OCc1ccc(F)cc1` [Compound 5e, (2E,4E)-1-(2-((4-Fluorobenzyl)oxy)phenyl)-5-phenylpenta-2,4-dien-1-one], the IC50 in data set [1] is 282 ± 5.7 µM; in data set [2], 278.6 ± 1.7 µM; in data set [3], 56.1 ± 1.8 µM; in data set [4], 49.8 ± 2.8 µM.
For the compound `O=c1c(O)c(-c2ccc(O)c(O)c2)oc2cc(O)cc(O)c12` [Quercetin, reference compound], the “MEF50 (Mean Erythrocyte Fragility; concentration of PBS at which 50% of erythrocytes undergo hemolysis)” value in data set [5] is 0.431.
Turning to `O=C(/C=C/C=C/c1ccccc1)c1ccccc1O` [Compound 3, (2E,4E)-1-(2-hydroxyphenyl)-5-phenylpenta-2,4-dien-1-one], the half-maximal inhibitory concentration (IC50) in data set [1] turned out to be 40.1 ± 2 µM; in data set [2], 83.5 ± 7.3 µM; in data set [3] it was 20.8 ± 4.1 µM; in data set [4], 67.4 ± 9.1 µM.
On the same counts, the results for `O=C(/C=C/C=C/c1ccccc1)c1ccccc1OCc1ccccc1` [Compound 5k, (2E,4E)-1-(2-(Benzyloxy)phenyl)-5-phenylpenta-2,4-dien-1-one] are 46.6 ± 1.4 µM, 55.6 ± 3.7 µM, 80.3 ± 8.7 µM and 109.4 ± 0.7 µM.
On the same counts, the results for `Cc1ccc(COc2ccccc2C(=O)/C=C/C=C/c2ccccc2)cc1` [Compound 5j, (2E,4E)-1-(2-((4-Methylbenzyl)oxy)phenyl)-5-phenylpenta-2,4-dien-1-one] are 25.7 ± 1.5 µM, 21.3 ± 5.6 µM, 7.87 ± 2.1 µM and 23.6 ± 1.4 µM.
Take `O=C(/C=C/C=C/c1ccccc1)c1ccccc1OCc1ccccc1Br` [Compound 5h, (2E,4E)-1-(2-((2-Bromobenzyl)oxy)phenyl)-5-phenylpenta-2,4-dien-1-one]: the IC50 came to 45 ± 3.3 µM in data set [1], 28.6 ± 2.2 µM in data set [2], 244 ± 4.7 µM in data set [3] and 23.4 ± 4.7 µM in data set [4].
For `O=C(/C=C/C=C/c1ccccc1)c1ccccc1OCCBr` [Compound 5n, (2E,4E)-1-(2-(2-Bromoethoxy)phenyl)-5-phenylpenta-2,4-dien-1-one], in data set [1], the IC50 was found to be 9.38 ± 1.6 µM. Further, the “Dose well tolerated / safe as a single acute oral dose” value in the data set with Swiss albino mice (oral) is listed as “up to 1000 mg kg^−1”. In the data set on Swiss albino mice (setting [6]), the “Gross pathology, absolute and relative organ weights” value was “no significant abnormalities in absolute or relative organ weights”; the “Morbidity, mortality, abnormal clinical signs” value is “no morbidity, mortality, or abnormal clinical signs; also recorded: no morbidity, mortality”. In the data set on Swiss albino mice (setting [7]), this compound returned an ALKP of 170.67 ± 13.43 U L^−1, an Albumin of 2.55 ± 0.19 g/dL, a Bilirubin of 0.50 ± 0.00 mg/dL and a Body weight of 31.33 ± 1.54 g. Also, in the data set on Swiss albino mice (setting [7]), the Cholesterol came out at 113.94 ± 4.49 mg/dL, the Creatinine worked out at 0.92 ± 0.08 mg/dL, the Haemoglobin stood at 12.74 ± 0.51 g/dL and the RBC was determined as 8.20 ± 0.60 million per mm^3. Also, in the data set on Swiss albino mice (setting [7]), the SGOT is given as 20.84 ± 0.88 U L^−1, the SGPT came to 16.76 ± 0.67 U L^−1, the Serum protein is 5.85 ± 0.13 mg/mL and the Triglycerides came to 111.43 ± 4.39 mg/dL. Further, the WBC with Swiss albino mice (setting [7]) is listed as 9.48 ± 0.68 1000*/mm^3. In the data set on Swiss albino mice (setting [8]), the ALKP came out at 164.25 ± 13.54 U L^−1, the Albumin worked out at 2.58 ± 0.07 g/dL, the Bilirubin worked out at 0.51 ± 0.00 mg/dL and the Body weight came out at 28.33 ± 0.72 g. In the data set with Swiss albino mice (setting [8]), this compound displayed a Cholesterol of 110.16 ± 3.57 mg/dL, a Creatinine of 0.86 ± 0.06 mg/dL, a Haemoglobin of 12.68 ± 0.67 g/dL and an RBC of 7.77 ± 0.66 million per mm^3. In the data set on Swiss albino mice (setting [8]), this compound came in with an SGOT of 20.60 ± 1.71 U L^−1, an SGPT of 18.63 ± 0.59 U L^−1, a Serum protein of 5.76 ± 0.16 mg/mL and a Triglycerides of 111.02 ± 5.61 mg/dL. Further, in the data set on Swiss albino mice (setting [8]), the WBC is 9.54 ± 0.79 1000*/mm^3. Also, in the data set on Swiss albino mice (setting [9]), the ALKP is listed as 173.23 ± 14.47 U L^−1, the Albumin came out at 2.55 ± 0.19 g/dL, the Bilirubin is 0.49 ± 0.02 mg/dL and the Body weight came out at 31.82 ± 0.96 g. In the data set on Swiss albino mice (setting [9]), this compound came in with a Cholesterol of 111.51 ± 3.48 mg/dL, a Creatinine of 0.90 ± 0.13 mg/dL, a Haemoglobin of 12.68 ± 0.71 g/dL and an RBC of 7.34 ± 0.38 million per mm^3. In the data set on Swiss albino mice (setting [9]), this compound registered an SGOT of 19.39 ± 1.51 U L^−1, an SGPT of 18.03 ± 0.64 U L^−1, a Serum protein of 5.86 ± 0.18 mg/mL and a Triglycerides of 110.41 ± 3.90 mg/dL. In the data set with Swiss albino mice (setting [9]), the WBC was 10.13 ± 0.50 1000*/mm^3. In the data set on Swiss albino mice (setting [10]), the ALKP is 170.75 ± 6.26 U L^−1, the Albumin was 2.70 ± 0.09 g/dL, the Bilirubin came out at 0.47 ± 0.04 mg/dL and the Body weight was determined as 27.92 ± 1.30 g. In addition, in the data set on Swiss albino mice (setting [10]), the Cholesterol was 107.82 ± 3.48 mg/dL, the Creatinine was 0.97 ± 0.09 mg/dL, the Haemoglobin was found to be 12.42 ± 0.55 g/dL and the RBC came out at 7.54 ± 0.62 million per mm^3. Also, in the data set with Swiss albino mice (setting [10]), the SGOT is reported as 19.73 ± 1.43 U L^−1, the SGPT is 17.55 ± 1.23 U L^−1, the Serum protein stood at 5.93 ± 0.13 mg/mL and the Triglycerides was 108.74 ± 2.77 mg/dL. The IC50 in data set [2] was 8.72 ± 1.8 µM. The “MEF50 (Mean Erythrocyte Fragility; concentration of PBS at which 50% of erythrocytes undergo hemolysis)” value in data set [5] is on record as 0.457. In addition, the IC50 in data set [3] came out at 7.69 ± 2.8 µM. The IC50 in data set [4] amounted to 18.5 ± 1.1 µM.
`O=C(/C=C/C=C/c1ccccc1)c1ccccc1OCc1ccccc1Cl` [Compound 5d, (2E,4E)-1-(2-((2-Chlorobenzyl)oxy)phenyl)-5-phenylpenta-2,4-dien-1-one]: the IC50 was determined as 41.4 ± 3.9 µM in data set [1], 46.1 ± 1.1 µM in data set [2], 75.9 ± 4.8 µM in data set [3] and 203 ± 5.3 µM in data set [4].
On the same counts, the results for `O=C(/C=C/C=C/c1ccccc1)c1ccccc1OCc1cccc(Cl)c1` [Compound 5a, (2E,4E)-1-(2-((3-Chlorobenzyl)oxy)phenyl)-5-phenylpenta-2,4-dien-1-one] are 40.3 ± 2.9 µM, 45.2 ± 2.1 µM, 20.8 ± 1.7 µM and 30.1 ± 8.3 µM.
Turning to `COc1cccc2c1C(=O)c1c(O)c3c(c(O)c1C2=O)C[C@@](O)(C(=O)CO)C[C@@H]3O[C@H]1C[C@H](N)[C@H](O)[C@H](C)O1` [Doxorubicin, reference compound], the IC50 in data set [1] is 2.5 ± 1.42 µM; in data set [2] it was 0.45 ± 0.52 µM; in data set [3], 0.7 ± 0.56 µM.
As to `O=C(/C=C/C=C/c1ccccc1)c1ccccc1OCc1ccc(Cl)c(Cl)c1` [Compound 5b, (2E,4E)-1-(2-((3,4-dichlorobenzyl)oxy)phenyl)-5-phenylpenta-2,4-dien-1-one], the IC50 in data set [1] was 9.19 ± 0.6 µM; in data set [2], 17.9 ± 3.4 µM; in data set [3], 22.4 ± 2.4 µM; in data set [4] it was 20.4 ± 1.6 µM. Moreover, the “MEF50 (Mean Erythrocyte Fragility; concentration of PBS at which 50% of erythrocytes undergo hemolysis)” value in data set [5] worked out at 0.538.
As to `O=C(/C=C/C=C/c1ccccc1)c1ccccc1OCc1ccc(Cl)cc1` [Compound 5c, (2E,4E)-1-(2-((4-Chlorobenzyl)oxy)phenyl)-5-phenylpenta-2,4-dien-1-one], the IC50 in data set [1] amounted to 40.17 ± 0.2 µM; in data set [2], 47.1 ± 4.5 µM; in data set [3] it was 30.7 ± 2 µM; in data set [4], 22.3 ± 1.2 µM.
